TRPC6 act = mouse TRPC6 channel activators, primary screen, cell-based, HEK293, membrane potential dye. AID 2550, 2010. Short transient receptor potential channel 6 (Mus musculus), Q61143. actives 0.13% (n = 310,000). HEK293-TRPC6 membrane potential dye fluorescence; stronger effect = higher value. B-score at 10 µM;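 active = B-score of the integrated fluorescence ratio above library mean plus 3 SD, and starting fluorescence ratio within library mean plus 5 SD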;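 note: higher score means more depolarization so channel activation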
TRPC4 PAM = positive allosteric modulators of TRPC4, primary screen, cell-based, mouse TRPC4beta, HEK293 mu-opioid, Fluo-4 calcium; Short transient receptor potential channel 4 (Mus musculus), Q9QUQ5; DAMGO EC20, Fluo-4 Ca2+ flux; stronger effect = higher value; B-score at 10 µM; actives 0.42% (n = 310,000); AID 2227, 2009;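 active = B-score of calcium response area above 5 SD of library B-scores, with initial fluorescence ratio within 5 SD of library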;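 note: B-score of integrated fluorescence ratio over time as area under calcium response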
Target sequence (Q9QUQ5 whole entry, looked up): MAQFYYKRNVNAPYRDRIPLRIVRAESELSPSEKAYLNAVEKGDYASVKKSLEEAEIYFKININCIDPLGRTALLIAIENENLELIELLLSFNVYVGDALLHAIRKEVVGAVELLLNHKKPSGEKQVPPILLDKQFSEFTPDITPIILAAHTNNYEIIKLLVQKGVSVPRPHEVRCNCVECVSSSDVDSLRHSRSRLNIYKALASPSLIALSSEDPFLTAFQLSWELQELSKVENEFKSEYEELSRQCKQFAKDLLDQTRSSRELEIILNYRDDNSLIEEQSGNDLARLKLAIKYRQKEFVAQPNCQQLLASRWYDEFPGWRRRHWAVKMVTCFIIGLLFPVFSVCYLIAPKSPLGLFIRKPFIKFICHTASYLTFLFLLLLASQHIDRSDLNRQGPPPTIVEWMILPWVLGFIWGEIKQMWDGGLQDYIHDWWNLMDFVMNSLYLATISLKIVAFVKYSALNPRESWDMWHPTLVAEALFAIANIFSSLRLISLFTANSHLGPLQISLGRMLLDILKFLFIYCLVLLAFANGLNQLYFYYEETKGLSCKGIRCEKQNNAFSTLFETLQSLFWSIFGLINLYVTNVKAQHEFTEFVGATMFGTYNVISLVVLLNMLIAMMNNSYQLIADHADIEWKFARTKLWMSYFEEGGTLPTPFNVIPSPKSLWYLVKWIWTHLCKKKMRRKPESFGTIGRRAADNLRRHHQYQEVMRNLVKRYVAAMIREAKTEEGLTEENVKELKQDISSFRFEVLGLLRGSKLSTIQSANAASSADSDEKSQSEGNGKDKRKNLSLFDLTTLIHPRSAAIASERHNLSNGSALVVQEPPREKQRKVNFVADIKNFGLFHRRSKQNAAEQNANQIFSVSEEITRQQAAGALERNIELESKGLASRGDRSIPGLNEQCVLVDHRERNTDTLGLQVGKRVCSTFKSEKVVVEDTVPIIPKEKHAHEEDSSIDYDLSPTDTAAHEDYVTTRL
TRPC4 inh = inhibitors of mouse TRPC4 channel, primary screen, Fluo4 calcium, HEK293 TRPC4beta/mu-opioid cells. actives 0.39% (n = 300,000). B-score at 10 µM. DAMGO-evoked Fluo4 calcium flux; stronger effect = lower value. Short transient receptor potential channel 4 (Mus musculus), Q9QUQ5;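 active = B-score over 3 SD under the library average, no early fluorescence shift, positive overall ratio signal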
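Assay system: HEK293 cells with stable TRPC4beta plus mu-opioid receptor expression; Probe or stimulus: DAMGO in two steps, submaximal then maximal; Dosing: single-point compound dosing; Measured by: Fluo4 calcium-dye fluorescence, kinetic read; Read-out basis: B score from integrated Fluo4 fluorescence ratio.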
TRPC6 inh = mouse TRPC6 channel inhibitors, primary screen, cell-based, HEK293, membrane potential dye | B-score at 10 µM | actives 1.1% (n = 310,000) | AID 2553, 2010 | ACh-evoked depolarization; stronger effect = lower value;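 active = B-score under library mean minus 3 SD, initial fluorescence not abnormally high, positive integrated signal ratio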;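 note: B-score derived from integrated fluorescence ratio over the kinetic read; more negative B-score means stronger inhibition of depolarization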
TRPC4 agonist = activators of mouse TRPC4 channel, primary screen, Fluo4 calcium, HEK293 TRPC4beta/mu-opioid cells; Fluo4 calcium fluorescence; stronger effect = higher value; Short transient receptor potential channel 4 (Mus musculus), Q9QUQ5; B-score at 10 µM; actives 0.49% (n = 310,000); AID 2237, 2010;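 active = B-score above 5 SD of library B-scores, and initial fluorescence ratio not above library mean plus 5 SD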;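 note: positive B-score marks a calcium rise read as TRPC4 activation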
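Assay system – TRPC4beta and mu-opioid receptor HEK293 stable cells · Measured by – Fluo4 fluorescence, kinetic · Schedule – dye loading 45 min room temperature, 110 s kinetic read · Read-out – B-scored integrated calcium fluorescence ratio · Controls – buffer and maximal DAMGO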
TRPC4 spec 2 = second check of whether TRPC6 inhibitors also affect mouse TRPC4; shares compounds with TRPC6 inh; HEK293 TRPC4/MOR, membrane potential dye fluorescence; channel activated by saturating DAMGO dose; inhibition, % at 10 µM; actives 42% (n = 920); AID 2776;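 active = compounds whose fluorescence signal differed from control wells by over 3 SD, either direction, in both duplicate plates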
TRPC4 spec = mouse TRPC4 modulation by TRPC6 hits, confirmation, selectivity assay for TRPC6 inhibitor project, cell-based, HEK293 TRPC4/mu-opioid, membrane potential dye; shares compounds with TRPC6 inh; membrane potential fluorescence; activity change, negative = inhibition, % at 10 µM; actives 61% (n = 920); AID 2777, 2010;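 active = rise or fall in signal beyond 3 SD of buffer-only wells in both replicate plates, either sign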;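 note: integrated kinetic ratio of fluorescence range over baseline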
HEK293 MPD ctr 2-1 = nonspecific membrane potential effects, parental HEK293, confirmation, counter-screen for TRPC6 inhibitor project, cell-based, second counter screen; actives 31% (n = 920); parental HEK293 membrane potential dye fluorescence; maximal acetylcholine challenge after compound addition; signal change vs control, % at 10 µM; shares compounds with TRPC6 inh;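 active = membrane potential signal moving either way by over 3 SD of the maximum-effect control, in both duplicate plates, meaning non-specific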
HEK293 MPD ctr-1 = membrane potential modulation in parental HEK293, confirmation, counter-screen for TRPC6 inhibitor project, cell-based | shares compounds with TRPC6 inh | parental HEK293 membrane potential dye fluorescence | membrane potential signal change, % at 10 µM | actives 60% (n = 920);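 active = membrane potential signal shifting up or down by more than 3 SD of buffer-only wells, on both duplicate plates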
HEK293 MPD ctr-2 = parental HEK293 membrane potential modulation, confirmation, counter-screen for TRPC6 modulator project, cell-based; membrane potential signal change, % at 10 µM; shares compounds with TRPC6 inh; AID 488924, 2010; actives 51% (n = 2,400); membrane potential dye fluorescence;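 active = membrane potential signal moves up or down beyond 5 SD from buffer-only wells, on both duplicate plates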
HEK293 MPD ctr 2-2 = parental HEK293 nonspecific activity of TRPC6 modulators, second screen; inhibition, % at 10 µM; actives 14% (n = 2,400); membrane potential dye fluorescence; after compound, maximal acetylcholine stimulation; shares compounds with TRPC6 inh; AID 488926;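 active = membrane potential signal drops by more than 5 SD from the mean control signal, in both duplicate plates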;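 note: plate controls were acetylcholine ECmax control wells for no effect and buffer only wells for full effect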
TRPC4/MOR mod = TRPC4 modulation by TRPC6 hit compounds, confirmation, selectivity assay for TRPC6 modulator project, cell-based, HEK293 TRPC4/mu-opioid, membrane potential dye, mouse. percent change from control (negative = decrease, positive = increase), % at 10 µM. actives 69% (n = 2,400). membrane potential fluorescence. shares compounds with TRPC6 inh;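 active = membrane potential signal moved up or down beyond 5 SD of buffer control wells, in both duplicate plates, actives on both sides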;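 note: plate controls were assay buffer wells for no effect and DAMGO maximal-effect wells for full effect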
TRPC4/MOR inh 2 = second selectivity test of TRPC6 modulators against mouse TRPC4. shares compounds with TRPC6 inh. HEK293 TRPC4/mu-opioid, membrane potential dye fluorescence; stimulated with maximal-effect DAMGO. inhibition, % at 10 µM. actives 55% (n = 2,400);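 active = drop in membrane potential signal beyond 5 SD of the control wells in both duplicate plates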;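 note: TRPC4 counter screen for TRPC6 hits run under conditions tuned for TRPC6 not TRPC4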
TRPC6 inh conf = mouse TRPC6 channel inhibitors, confirmation, HEK293 cells, membrane potential dye, duplicate | shares compounds with TRPC6 inh | inhibition, % at 10 µM | ACh-evoked depolarization | actives 43% (n = 3,300);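 active = fluorescence ratio falls more than 5 SD below the full-stimulation control mean, in both duplicate runs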;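 note: integrated fluorescence ratio of peak minus minimum over baseline after agonist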
TRPC6 act confirm = mouse TRPC6 channel activators, confirmation, HEK293 cells, membrane potential dye, duplicate. AID 488961, 2010. shares compounds with TRPC6 inh. activation, % at 10 µM. actives 11% (n = 2,800). HEK293-TRPC6 membrane potential dye fluorescence, FDSS;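 active = ratio signal rise beyond 5 SD above unstimulated control wells' mean, seen in both duplicate runs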;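 note: plate controls were buffer EC0 wells for no effect and acetylcholine ECmax response for full effect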
Numbers without * were called inactive; i = inactive; nt = no result given. This is a sample that favours compounds with a hit; in the whole collection about 2.3% have one here.

SMILES	TRPC6 act	TRPC4 PAM	TRPC4 inh	TRPC6 inh	TRPC4 agonist	HEK293 MPD ctr-2	HEK293 MPD ctr 2-2	TRPC4/MOR mod	TRPC4/MOR inh 2	TRPC6 inh conf	TRPC6 act confirm	others
CN(CC(=O)Nc1cccc(F)c1)C(=O)c1ccc(N2CCOCC2)c([N+](=O)[O-])c1	i	i	i	-6.97*	i	i	i	91.5%*	75.5%*	i	i
CCOC(=O)c1c(NC(=O)c2cccc([N+](=O)[O-])c2C(=O)O)sc2c1CCCC2	36.8*	i	i	i	i	209.5%*	i	37.0%*	i	i	101.5%*
CC(C)=CCc1c(O)cc(O)c2c(=O)c3c(CC=C(C)C)c(O)ccc3oc12	i	i	i	i	i	nt	nt	nt	nt	nt	nt
CC(=O)NCCc1nc2ccccc2n1Cc1cc(C)ccc1C	i	i	i	-5.09*	i	i	i	17.0%*	i	i	i
NC(=O)COc1ccc2oc(=O)cc(-c3cc4ccccc4o3)c2c1	i	i	i	i	i	nt	nt	nt	nt	nt	nt
CC(Oc1ccccc1)c1ccn[nH]1 (stereo not given)	i	i	i	i	i	nt	nt	nt	nt	nt	nt
CNS(=O)(=O)c1cccc(C(=O)OCc2cc(=O)oc3c(C)c(O)ccc23)c1	i	i	i	-6.26*	i	i	i	i	54.0%*	i	i
COc1ccc(NC(=O)C2CCCN2S(=O)(=O)c2ccc3c(c2)CC(C)N3C(C)=O)cc1OC (stereo not given)	i	i	i	i	i	nt	nt	nt	nt	nt	nt
CCOC(=O)N1CCC(N2CCN(C3CCCC3)C(CCO)C2)CC1 (stereo not given)	i	i	i	-8.15*	i	nt	nt	nt	nt	i	i	TRPC4 spec 2=i;TRPC4 spec=i;HEK293 MPD ctr 2-1=i;HEK293 MPD ctr-1=i
CCOC(=O)c1cnc2c(C(F)(F)F)cccc2c1NCCCN1CCOCC1	i	i	i	-7.15*	i	-185.0%*	i	-34.5%*	51.5%*	i	i
CCOC(=O)c1c(C)n(-c2ccc(C)cc2)c2ccc(O)c(CN(C)C)c12	i	i	i	-5.7*	i	-96.5%*	i	-18.0%*	61.5%*	51.0%*	i
Brc1ccc(-c2c[n+]3c(n2-c2ccccc2)SCC3)cc1	i	i	i	-7.24*	i	nt	nt	nt	nt	i	i	TRPC4 spec 2=i;TRPC4 spec=-14.9%*;HEK293 MPD ctr 2-1=-20.5%*;HEK293 MPD ctr-1=-228.5%*
S=c1[nH]nc(CCc2ccccc2)n1Cc1ccccc1	i	i	i	i	i	nt	nt	nt	nt	nt	nt
COc1ccccc1C(=O)C1CCCN(C(=O)c2cn3cc(Cl)ccc3n2)C1 (stereo not given)	i	i	i	-8.19*	i	nt	nt	nt	nt	i	i	TRPC4 spec 2=i;TRPC4 spec=0.1%*;HEK293 MPD ctr 2-1=i;HEK293 MPD ctr-1=0.3%*
CC(C)CN(C(=O)COC(=O)CCc1nc2ccccc2s1)c1c(N)n(Cc2ccccc2)c(=O)[nH]c1=O	i	i	i	i	i	nt	nt	nt	nt	nt	nt
COc1ccc(C(C(=O)NC2CCCC2)N(CC2CCCO2)C(=O)Cn2nnc(-c3ccc(C)o3)n2)cc1 (stereo not given)	i	i	i	-6.19*	i	i	i	i	i	i	i
Cc1ccc(-n2nc3c(c2NC(=O)C(C)C)CS(=O)(=O)C3)cc1	i	i	i	-5.53*	i	i	i	21.0%*	i	i	nt
CCCCn1c(N)c(N(CCC(C)C)C(=O)CN2C(=O)C3CCCCC3C2=O)c(=O)[nH]c1=O (stereo not given)	i	i	i	i	i	nt	nt	nt	nt	nt	nt
COc1cc(/C=N/NC(=O)c2cc(-c3ccccc3)sc2N)cc(OC)c1OC	i	i	i	-5.01*	i	i	i	i	53.0%*	44.0%*	i
Cc1oc(-c2ccccc2F)nc1CN1CCC(C(=O)NC2CCCc3ccccc32)CC1 (stereo not given)	i	i	i	-8.8*	i	nt	nt	nt	nt	i	i	TRPC4 spec 2=34.0%*;TRPC4 spec=28.9%*;HEK293 MPD ctr 2-1=293.0%*;HEK293 MPD ctr-1=9.1%*
O=[N+]([O-])c1cc(S(=O)(=O)Nc2ccccc2)ccc1N1CCN(c2ccc(O)cc2)CC1	i	i	i	i	i	nt	nt	nt	nt	nt	nt
CN(Cc1ccc2nonc2c1)Cc1nc(CC2CC2)no1	i	i	i	i	i	nt	nt	nt	nt	nt	nt
COc1cc(CNCCc2ccccc2F)ccc1OCc1ccc(Cl)nc1	i	i	i	-7.73*	i	nt	nt	nt	nt	60.0%*	i	TRPC4 spec 2=48.5%*;TRPC4 spec=i;HEK293 MPD ctr 2-1=225.5%*;HEK293 MPD ctr-1=3.9%*

Bioassay records from PubChem BioAssay.
